ChEMBL document CHEMBL1158610, “5-arylamino-1,2,4-triazin-6(1H)-one CRF1 receptor antagonists” (Bioorg Med Chem Lett, 2010)

What was measured:
[1] = target: T1, Corticotropin-releasing factor receptor 1 (Rattus norvegicus, UniProt P35353); experiment: Displacement of [125I]Tyr-ovine CRF from rat CRF1 receptor
T1 sequence (P35353 whole entry): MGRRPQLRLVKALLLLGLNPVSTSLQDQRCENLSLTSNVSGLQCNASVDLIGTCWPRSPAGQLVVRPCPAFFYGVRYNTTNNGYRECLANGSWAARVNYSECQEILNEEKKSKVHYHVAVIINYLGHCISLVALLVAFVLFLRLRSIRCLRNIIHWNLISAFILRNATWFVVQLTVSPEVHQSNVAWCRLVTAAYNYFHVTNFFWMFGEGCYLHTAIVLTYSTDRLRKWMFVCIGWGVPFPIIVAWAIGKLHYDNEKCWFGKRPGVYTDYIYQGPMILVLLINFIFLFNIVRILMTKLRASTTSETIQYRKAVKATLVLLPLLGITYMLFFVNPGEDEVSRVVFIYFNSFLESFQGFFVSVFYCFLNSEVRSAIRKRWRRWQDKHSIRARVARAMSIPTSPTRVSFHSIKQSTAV
Method in brief: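 Rat frontal cortex homogenate; inhibition of specific [¹²⁵I]Tyr-ovine-CRF binding measured across a titration of test compound to give IC50. Values are means of three experiments, with standard deviation.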

[2] = target: T2, Corticotropin-releasing factor receptor 1 (Rattus norvegicus) (UniProt P35353); experiment: Displacement of [125]sauvagin from CRF1 receptor in rat parietal cortex
T2 sequence (whole entry): T1 sequence (P35353 whole entry)

Liver microsomes [3] = experiment: Metabolic stability in human liver microsome assessed as compound remaining; type: ADME
Liver microsomes [4] = experiment: Metabolic stability in rat liver microsome assessed as compound remaining; type: ADME

IC50 [1] [nM] | SMILES | further results
3.6 | CCOc1ccc(Nc2nc(C)nn(C(CC)C3CC3)c2=O)c(C(F)(F)F)n1 (configuration not stated) | 
12 | COc1ccc(Nc2nc(C)nn([C@@H](C)C3CC3)c2=O)c(C(F)(F)F)n1 | 
1.1 | COCC(C1CC1)n1nc(C)nc(Nc2cc(C)c(OC(F)F)nc2C)c1=O (configuration not stated) | 
3.7 | COCC(C1CC1)n1nc(C)nc(Nc2ccc(OC)nc2C(F)(F)F)c1=O (configuration not stated) | 
68 | COc1cc(C)c(Nc2nc(C)nn(C(C)C3CC3)c2=O)c(C)c1 (configuration not stated) | 
2.3 | COC[C@@H](C1CC1)n1nc(C)nc(Nc2ccc(OC)nc2C(F)(F)F)c1=O | 
6.3 | COCC(C1CC1)n1nc(C)nc(Nc2c(Cl)cc(OC(F)F)cc2Cl)c1=O (configuration not stated) | 
9.9 | Cc1nc(Nc2c(Cl)cc(OC(F)F)cc2Cl)c(=O)n(C(C)C2CC2)n1 (configuration not stated) | 
15 | COC[C@H](C1CC1)n1nc(C)nc(Nc2ccc(OC)nc2C(F)(F)F)c1=O | 
15 | COc1cc(Cl)c(Nc2nc(C)nn(C(C)C3CC3)c2=O)c(Cl)c1 (configuration not stated) | 
9.3 | CCC(C1CC1)n1nc(C)nc(Nc2cc(C)c(C#N)cc2C)c1=O (configuration not stated) | 
5 | COc1cc(C)c(Nc2nc(C)nn(C(C)C3CC3)c2=O)cc1C (configuration not stated) | 
20 | Cc1nc(Nc2c(Cl)cc(S(C)(=O)=O)cc2Cl)c(=O)n(C(C)C2CC2)n1 (configuration not stated) | 
2.1 | CCC(C1CC1)n1nc(C)nc(Nc2c(Cl)cc(OC(F)F)cc2Cl)c1=O (configuration not stated) | 
3.7 | CCC(C1CC1)n1nc(C)nc(Nc2ccc(OC)nc2C(F)(F)F)c1=O (configuration not stated) | 
94 | COc1cc(Nc2nc(C)nn(C(C)C3CC3)c2=O)c(C)cc1C#N (configuration not stated) | 
6.3 | CCC(C1CC1)n1nc(C)nc(Nc2c(Cl)cc(C(F)(F)F)cc2Cl)c1=O (configuration not stated) | 
69 | COC[C@@H](C1CC1)n1nc(C)nc(Nc2c(Cl)cc(OC)cc2Cl)c1=O | 
23 | COC[C@@H](C1CC1)n1nc(C)nc(Nc2c(Cl)cc(OC(F)F)cc2Cl)c1=O | 

IC50 [1] [nM] | SMILES | further results
0.89 | CCC(C1CC1)n1nc(C)nc(Nc2cc(C)c(OC)cc2C)c1=O (configuration not stated) | Activity [2]: 64%
7.5 | COc1cc(Cl)c(Nc2nc(C)nn([C@@H](C)C3CC3)c2=O)c(Cl)c1 | 
20 | COCC(C1CC1)n1nc(C)nc(Nc2cc(C)c(OC)nc2C)c1=O (configuration not stated) | 
6.3 | COCC(C1CC1)n1nc(C)nc(Nc2c(Cl)cc(OC)cc2Cl)c1=O (configuration not stated) | 
23 | CCOc1ccc(Nc2nc(C)nn([C@@H](C)C3CC3)c2=O)c(C(F)(F)F)n1 | 
6.7 | COc1ccc(Nc2nc(C)nn(C(C)C3CC3)c2=O)c(C(F)(F)F)n1 (configuration not stated) | 
1.1 | COC[C@@H](C1CC1)n1nc(C)nc(Nc2cc(C)c(OC(F)F)nc2C)c1=O | 
1100 | COc1nc(C)c(Nc2nc(C)nn(C(C)C3CC3)c2=O)c(OC)n1 (configuration not stated) | 
2.4 | CCOc1ccc(Nc2nc(C)nn([C@@H](COC)C3CC3)c2=O)c(C(F)(F)F)n1 | 
270 | Cc1nc(Nc2cc(Cl)c(C#N)cc2Cl)c(=O)n(C(C)C2CC2)n1 (configuration not stated) | 
260 | Cc1nc(Nc2c(Cl)cc(C(F)(F)F)nc2Cl)c(=O)n(C(C)C2CC2)n1 (configuration not stated) | 
12 | CCOc1ccc(Nc2nc(C)nn(C(C)C3CC3)c2=O)c(C(F)(F)F)n1 (configuration not stated) | 
2.7 | CCC(C1CC1)n1nc(C)nc(Nc2cc(C)c(OC)nc2C(F)(F)F)c1=O (configuration not stated) | 
60 | Cc1nc(Nc2cc(C)c(C#N)cc2C)c(=O)n(C(C)C2CC2)n1 (configuration not stated) | 
27 | CCOc1ccc(Nc2nc(C)nn([C@H](COC)C3CC3)c2=O)c(C(F)(F)F)n1 | 
7.2 | Cc1nc(Nc2c(Cl)cc(OC(F)F)cc2Cl)c(=O)n([C@@H](C)C2CC2)n1 | 
4.4 | COC[C@H](C1CC1)n1nc(C)nc(Nc2c(Cl)cc(OC(F)F)cc2Cl)c1=O | 
11 | COCC(C1CC1)n1nc(C)nc(Nc2c(Cl)cc(C(F)(F)F)cc2Cl)c1=O (configuration not stated) | 
28 | CCOc1cc(C)c(Nc2nc(C)nn(C(C)C3CC3)c2=O)cc1C (configuration not stated) | 

IC50 [1] [nM] | SMILES | further results
26 | COc1nc(C)c(Nc2nc(C)nn(C(C)C3CC3)c2=O)cc1C (configuration not stated) | 
39 | Cc1nc(Nc2c(Cl)cc(OC(F)(F)F)cc2Cl)c(=O)n(C(C)C2CC2)n1 (configuration not stated) | 
6.5 | COC[C@H](C1CC1)n1nc(C)nc(Nc2cc(C)c(OC(F)F)nc2C)c1=O | 
10 | Cc1nc(Nc2c(Cl)cc(C#N)c(Cl)c2Cl)c(=O)n(C(C)C2CC2)n1 (configuration not stated) | 
11 | COCC(C1CC1)n1nc(C)nc(Nc2c(Cl)cc(OC(F)(F)F)cc2Cl)c1=O (configuration not stated) | 
19 | Cc1cc(C)c(Nc2nc(C)nn(C(C)C3CC3)c2=O)c(C)c1 (configuration not stated) | 
33 | Cc1nc(Nc2c(C)cc(Cl)cc2Cl)c(=O)n(C(C)C2CC2)n1 (configuration not stated) | 
6.5 | CCC(C1CC1)n1nc(C)nc(Nc2cc(C)c(OC)nc2C)c1=O (configuration not stated) | 
13 | Cc1nc(Nc2c(Cl)cc(OC(F)F)cc2Cl)c(=O)n([C@H](C)C2CC2)n1 | 
3300 | Cc1nc(Nc2cc(C(F)(F)F)c(C#N)cc2Cl)c(=O)n(C(C)C2CC2)n1 (configuration not stated) | 
51 | COCC(C1CC1)n1nc(C)nc(Nc2c(C)cc(OC)cc2C)c1=O (configuration not stated) | 
14 | Cc1nc(Nc2c(Cl)cc(C(F)(F)F)cc2Cl)c(=O)n(C(C)C2CC2)n1 (configuration not stated) | 
3.5 | COc1ccc(Nc2nc(C)nn([C@H](C)C3CC3)c2=O)c(C(F)(F)F)n1 | Stability (Liver microsomes [3]): 85%; Stability (Liver microsomes [4]): 37%
7.2 | COC[C@H](C1CC1)n1nc(C)nc(Nc2c(Cl)cc(OC)cc2Cl)c1=O | 
 | Cc1cn([C@H](C)C2CC2)c(=O)c(Nc2c(Cl)cc(OC(F)F)cc2Cl)n1 | Stability (Liver microsomes [3]): 71%; Stability (Liver microsomes [4]): 12%
3 | CCOc1ccc(Nc2nc(C)nn(C(COC)C3CC3)c2=O)c(C(F)(F)F)n1 (configuration not stated) | Activity [2]: 46%
8.6 | CCOc1ccc(Nc2nc(C)nn([C@H](C)C3CC3)c2=O)c(C(F)(F)F)n1 | 
8.3 | COc1cc(Cl)c(Nc2nc(C)nn([C@H](C)C3CC3)c2=O)c(Cl)c1 | 
13 | CCC(C1CC1)n1nc(C)nc(Nc2cc(OC)c(C#N)cc2C)c1=O (configuration not stated) | 
